Values joined by “and” are separate entries in the source; they are usually repeats but may differ in a detail not shown here. Identical values can stand only once.
Assays:
Canis familiaris [1] = experiment: The change in stroke volume was determined after 10 min of 1.0 ug/kg administration in the dog heart-lung preparation; assay type: functional, Canis lupus familiaris
Procedure, shortened: (§1)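 Dog heart-lung preparation from mongrel dogs of either sex, 11–19 kg, anesthetized with sodium pentobarbital 35 mg/kg iv. Strain gauge arch on the right ventricle; left atrial pressure by atrial cannula transducer; aortic flow by extracorporeal flow meter. Drug was added to the blood reservoir and measured at 10 min, n = 5–8. Change vs control by paired t test.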

Canis familiaris [2] = experiment: The heart rate was determined after 1.0 mg/kg administration with 20 mg/kg pentobarbital in the dog heart-lung preparation; assay type: functional, Canis lupus familiaris
Procedure, shortened: (§2)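 Heart-lung preparation from mongrel dogs anesthetized with pentobarbital 35 mg/kg iv. Failure was induced by adding pentobarbital 20 mg/kg to the blood reservoir, then test agent 1 mg/kg was added. Force, rate, output, stroke volume, left atrial pressure and stroke work were read 10 min later. Five preparations, means ± SE, analysis of variance.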

Canis familiaris [3] = experiment: The change in stroke volume was determined after 10 min of 0.3 ug/kg administration in the dog heart-lung preparation; assay type: functional, Canis lupus familiaris; procedure, shortened: as §1
Canis familiaris [4] = experiment: The change in heart rate was determined after 10 min of 0.3 ug/kg administration in the dog heart-lung preparation; assay type: functional, Canis lupus familiaris; procedure, shortened: as §1
Canis familiaris [5] = experiment: Pharmacological activity for Contractile force, +30% in anesthetized dog was determined after intravenous administration; assay type: functional, Canis lupus familiaris
Procedure, shortened: (§3)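 Anesthetized dogs; contractile force recorded by a left-ventricular Walton-Brodie strain gauge arch, heart rate from lead II EKG, plus blood pressure. Stabilized at least 30 min, then at least three iv doses given, one compound per animal, with return to basal between doses. Doses for +30% force, +15% rate and −20% BP were extrapolated from dose-response curves; geometric mean where repeated.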

Canis familiaris [6] = experiment: The change in cardiac contractile force after 1 mg/kg iv administration with 0.5 mg/kg, iv propranolol; assay type: functional, Canis lupus familiaris, Heart
Procedure, shortened: (§4)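 Anesthetized dogs, N = 6 per group, given test agent 1 mg/kg iv or isoproterenol 0.1 μg/kg iv, with or without propranolol 0.5 mg/kg iv pretreatment. Percent change from control was recorded for contractile force (strain gauge arch) and for mean arterial BP. Values are means ± SE, compared by Student's t test.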

Canis familiaris [7] = experiment: (§5) The change in cardiac output was determined after 10 min of 3.0 ug/kg administration in the dog heart-lung preparation; assay type: functional, Canis lupus familiaris; procedure, shortened: as §1
Canis familiaris [8] = experiment: The change in left atrial pressure was determined after 10 min of 3.0 ug/kg administration in the dog heart-lung preparation; assay type: functional, Canis lupus familiaris, Cardiac atrium; procedure, shortened: as §1
Canis familiaris [9] = experiment: The change in stroke volume was determined after 10 min of 3.0 ug/kg administration in the dog heart-lung preparation; assay type: functional, Canis lupus familiaris; procedure, shortened: as §1
Canis familiaris [10] = experiment: The change in cardiac contractile force after 10 min of 3.0 ug/kg administration in the dog heart-lung preparation; assay type: functional, Canis lupus familiaris; procedure, shortened: as §1
Canis familiaris [11] = experiment: The change in left atrial pressure was determined after 10 min of 0.3 ug/kg administration in the dog heart-lung preparation; assay type: functional, Canis lupus familiaris, Cardiac atrium; procedure, shortened: as §1
Canis familiaris [12] = experiment: The left atrial pressure was determined after 1.0 mg/kg administration with 20 mg/kg pentobarbital in the dog heart-lung preparation; assay type: functional, Canis lupus familiaris, Cardiac atrium; procedure, shortened: as §2
Canis familiaris [13] = experiment: The change in left atrial pressure was determined after 10 min of 3.0 ug/kg administration in the dog heart-lung preparation.; assay type: functional, Canis lupus familiaris, Cardiac atrium; procedure, shortened: as §1
Canis familiaris [14] = experiment: The change in cardiac contractile force was determined after 10 min of 0.3 ug/kg administration in the dog heart-lung preparation; assay type: functional, Canis lupus familiaris; procedure, shortened: as §1
Canis familiaris [15] = experiment: The change in cardiac contractile force after 1 mg/kg iv administration, activity is expressed as % change.; assay type: functional, Canis lupus familiaris, Heart; procedure, shortened: as §4
Canis familiaris [16] = experiment: Pharmacological activity for heart rate +15% in anesthetized dog was determined after intravenous administration; assay type: functional, Canis lupus familiaris; procedure, shortened: as §3
Canis familiaris [17] = experiment: The stroke volume was determined after 1.0 mg/kg administration with 20 mg/kg pentobarbital in the dog heart-lung preparation; assay type: functional, Canis lupus familiaris; procedure, shortened: as §2
Canis familiaris [18] = experiment: The change in mean arterial blood pressure was determined after 1 mg/kg iv administration; assay type: functional, Canis lupus familiaris; procedure, shortened: as §4
Canis familiaris [19] = experiment: The change in stroke volume after 10 min of 1.0 ug/kg administration in the dog heart-lung preparation; assay type: functional, Canis lupus familiaris; procedure, shortened: as §1
Canis familiaris [20] = experiment: Stroke work was determined after 1.0 mg/kg administration with 20 mg/kg pentobarbital in the dog heart-lung preparation; assay type: functional, Canis lupus familiaris; procedure, shortened: as §2
Canis familiaris [21] = experiment: The change in cardiac contractile force was determined after 10 min of 3.0 ug/kg administration in the dog heart-lung preparation; assay type: functional, Canis lupus familiaris; procedure, shortened: as §1
Canis familiaris [22] = experiment: The change in left atrial pressure after 10 min of 0.3 ug/kg administration in the dog heart-lung preparation; assay type: functional, Canis lupus familiaris, Cardiac atrium; procedure, shortened: as §1
Canis familiaris [23] = experiment: The change in stroke volume after 10 min of 3.0 ug/kg administration in the dog heart-lung preparation; assay type: functional, Canis lupus familiaris; procedure, shortened: as §1
Canis familiaris [24] = experiment: The cardiac output was determined after 1.0 mg/kg administration with 20 mg/kg pentobarbital in the dog heart-lung preparation; assay type: functional, Canis lupus familiaris; procedure, shortened: as §2
Canis familiaris [25] = experiment: The change in cardiac contractile force was determined after 10 min of 1.0 ug/kg administration in the dog heart-lung preparation; assay type: functional, Canis lupus familiaris; procedure, shortened: as §1
Canis familiaris [26] = experiment: Pharmacological activity for Blood pressure, -20% in anesthetized dog was determined after intravenous administration; assay type: functional, Canis lupus familiaris; procedure, shortened: as §3
Canis familiaris [27] = experiment: The change in mean arterial blood pressure was determined after 1 mg/kg iv administration with 0.5 mg/kg, iv propranolol; assay type: functional, Canis lupus familiaris; procedure, shortened: as §4
Canis familiaris [28] = experiment: The cardiac contractile force was determined after 1.0 mg/kg administration with 20 mg/kg pentobarbital in the dog heart-lung preparation; assay type: functional, Canis lupus familiaris; procedure, shortened: as §2
Canis familiaris [29] = experiment: as §5; assay type: functional, Canis lupus familiaris; procedure, shortened: as §1; remark: listed apart in the source
Canis familiaris [30] = experiment: The change in heart rate was determined after 10 min of 3.0 ug/kg administration in the dog heart-lung preparation; assay type: functional, Canis lupus familiaris; procedure, shortened: as §1
Canis familiaris [31] = experiment: The change in heart rate was determined after 10 min of 1.0 ug/kg administration in the dog heart-lung preparation; assay type: functional, Canis lupus familiaris; procedure, shortened: as §1

COc1ccc(C(=O)c2[nH]c(O)nc2C)cc1
Change (Canis familiaris [1]): -1.1 mL
Heart rate (Canis familiaris [2]): 151 beats min-1
Change (Canis familiaris [3]): -0.7% and -10%
Change (Canis familiaris [4]): 22% and 14%
Equieffective dose (Canis familiaris [5]): 0.16 mg/kg
Change (Canis familiaris [6]): 144%
Change (Canis familiaris [7]): 4%
Change (Canis familiaris [8]): -43%
Change (Canis familiaris [9]): -1.2 mL
Change (Canis familiaris [10]): 179%
Change (Canis familiaris [11]): -49%
Left atrial pressure (Canis familiaris [12]): 2.6 mmHg
Change (Canis familiaris [13]): -1.1 mmHg
Change (Canis familiaris [14]): 62% and 88%
Change (Canis familiaris [15]): 127%
Equieffective dose (Canis familiaris [16]): 0.4 mg/kg
Stroke volume (Canis familiaris [17]): 7 mL
Change (Canis familiaris [18]): -27%
Change (Canis familiaris [19]): -16%
Stroke work (Canis familiaris [20]): 7.7 g
Change (Canis familiaris [21]): 129 g
Change (Canis familiaris [22]): -1.6 mmHg
Change (Canis familiaris [23]): -18%
Cardiac output (Canis familiaris [24]): 1053 mL/min
Change (Canis familiaris [25]): 96.7% and 121%
Equieffective dose (Canis familiaris [26]): 0.65 mg/kg
Change (Canis familiaris [27]): -33%
Cardiac contractile force (Canis familiaris [28]): 88 g
Change (Canis familiaris [29]): 46 mL/min
Change (Canis familiaris [30]): 41% and 28%
Change (Canis familiaris [31]): 35% and 23%

— ChEMBL document CHEMBL1121991, “4-Aroyl-1,3-dihydro-2H-imidazol-2-ones, a new class of cardiotonic agents” (1982)
